The RNAGym collection of RNA variant scans (doi:10.1126/science.aae0568)
This sample holds only a part of the variants without activity.

B1: tRNA (parent)
chain: GUUCCGUUGGCGUAAUGGUAACGCGUCUCCCUCCUAAGGAGAAGACUGCGGGUUCGAGUCCCGUACGGAACG

Variants of: B1
Assay: yeast fitness relative to wild type (ratio to wild type); higher = fitter; tRNA-Arg(CCU), competitive growth, 37 C, YPD
Outline: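 Amplicons of the tRNA-Arg(CCU) gene were sequenced, 100-nucleotide paired-end, from the start population and from each end population of a pooled yeast competition. The competition, in six parallel replicates, lasted 24 hours in YPD at 37°C. Fitness relative to wild type was calculated from changes in genotype frequencies. Genotypes had to have ≥ 100 starting reads, and estimates < 0.5 were set to 0.5.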

| Variant | yeast fitness |
| --- | --- |
| G10A C11U A15G C30U C60G | ≤ 0.5 |
| G10A G38C G50A A69G | ≤ 0.5 |
| G9C G10C C29G C46A | 0.59 |
| G9U U16G C66A | ≤ 0.5 |
| G10A A40G | 0.79 |
| G10A A40U | 0.683 |
| G9C C31G U54A G67C A69U | ≤ 0.5 |
| G10A A21C C24A A65C | 0.521 |
| G9C U28A G50C U59A | 0.685 |
| G10A G50A G51A | ≤ 0.5 |
| G9C G38C | 0.546 |
| G9C U32C A43C | ≤ 0.5 |
| G9U C27U C29A C31A | ≤ 0.5 |
| G10A A14U A43C A69C | ≤ 0.5 |
| G10A A14U A21C C29U C60A | 0.647 |
| G9C G25A | 0.721 |
| G9C U19C A40U A57U | ≤ 0.5 |
| G10A C30U G63A | 0.538 |
| G9C G10C A36C G39C G48A | 0.512 |
| G9C U13G U28C G41C A43C A45U C49G U53G A69C | 0.611 |
| G9C G17A C66U | ≤ 0.5 |
| G10A A21G U28C | ≤ 0.5 |
| G10A A15U A36U A70C | ≤ 0.5 |
| G9C U16G A70U | ≤ 0.5 |

| Variant | yeast fitness |
| --- | --- |
| G10A A45C G50C G51C C55U G68A A70C | ≤ 0.5 |
| G10A C29U G44C C60U | ≤ 0.5 |
| G10A C11A C29A C66U | ≤ 0.5 |
| G10A C30U A43U C55A | ≤ 0.5 |
| G9C G52U | 0.502 |
| G10A A15G A42C | ≤ 0.5 |
| G10A G58A | 0.767 |
| G10A C29U C31U G48C U54A | ≤ 0.5 |
| G10A C29G G56C U59A | ≤ 0.5 |
| G9C U26C C61A G67A | ≤ 0.5 |
| G9C C34U A43U C55A A57C | ≤ 0.5 |
| G10A C29A C55G A65G | 0.649 |
| G10A A21U C31A G39C C62G G68A | ≤ 0.5 |
| G9C C31G A40C | 0.597 |
| G10A C60G A69G | 0.616 |
| G9C U13C C31G A57G | ≤ 0.5 |
| G10A G25A C62U | ≤ 0.5 |
| G10A G25C | 0.656 |
| G10A C33U C49U | 0.663 |
| G9C U16G U32C A37C | ≤ 0.5 |
| G9C U32C A36G G52A | ≤ 0.5 |
| G9C U53C C60A | ≤ 0.5 |
| G10A G12A G17U U28C U54C | ≤ 0.5 |
| G9C U16C | 0.731 |

| Variant | yeast fitness |
| --- | --- |
| G9C U19C A69U | 0.656 |
| G9C G39C G41A A43U | ≤ 0.5 |
| G10A C30U C60G | ≤ 0.5 |
| G10A C22U G56C | 0.566 |
| G10A G17A C61A C62U A65U A69C | ≤ 0.5 |
| G10A G58C A65U | ≤ 0.5 |
| G10A C24A C27A A45G | ≤ 0.5 |
| G10A A42C A43C | 0.612 |
| G9C U19A A20G C29U A37U C62U G67A A70C | ≤ 0.5 |
| G10A C30A A70G | ≤ 0.5 |
| G9C C46G C61G A65C | ≤ 0.5 |
| G10A A43U | 0.781 |
| G9C U32A C55U A57U | ≤ 0.5 |
| G10A C31A G41A A45U G58C | ≤ 0.5 |
| G9C G23C | 0.573 |
| G9C C62U | 0.814 |
| G10A A65G | 0.627 |
| G10A A21U U53A C66U | ≤ 0.5 |
| G9C U13A G25A A40C A57C C61U G67A | ≤ 0.5 |
| G10A A42G G50C | ≤ 0.5 |
| G10A A15G C55U | 0.591 |
| G10A C24A G44A | 0.553 |
| G9C U28C C30G C49G | ≤ 0.5 |
| G10A C11U G58C A65U | ≤ 0.5 |

| Variant | yeast fitness |
| --- | --- |
| G10A C27A A36U A37U G48C | ≤ 0.5 |
| G10A C27U U28C C30A G48A G50A | 0.985 |
| G10A A37U A45G C46G C55A | ≤ 0.5 |
| G9C G23C C29U A36C C49G | ≤ 0.5 |
| G10A C11A A15C C24A C34A C46G G67C | ≤ 0.5 |
| G10A A21G C22U | 0.606 |
| G10A C30A A43C A57U | ≤ 0.5 |
| G10A G12A U16A G18A A45U | ≤ 0.5 |
| G10A C34G G44C U47C G52A U53C C61U | ≤ 0.5 |
| G10A | 0.705 |
| G10A G17A U19A C29U C66U | ≤ 0.5 |
| G10A G25U A36U A43G C60U | ≤ 0.5 |
| G9C U16C G51C | ≤ 0.5 |
| G10A G17C C30G C33G | 0.578 |
| G9C C46A | 0.893 |
| G10A G17A U28C C31G G67C | ≤ 0.5 |
| G9C U13C A20G C31G A57G | ≤ 0.5 |
| G10A C62U G67C | 0.636 |
| G10A G44A C66U | 0.534 |
| G9C G12C A14G A20C G67C | ≤ 0.5 |
| G9C C55A C61U | ≤ 0.5 |
| G10A C24G A43G | ≤ 0.5 |
| G10A C30G C60G G63A A65U C66U | ≤ 0.5 |
| G10A G17C C30G C33G A45U G52A A70U | ≤ 0.5 |

| Variant | yeast fitness |
| --- | --- |
| G9C G23A A36C | 0.777 |
| G10A G50A U59A C61A C66G | 0.606 |
| G9C G44C C61U | 0.584 |
| G9U C27U C29A A69U | ≤ 0.5 |
| G10A C27A U35C | ≤ 0.5 |
| G10A A36U G38A A65C | ≤ 0.5 |
| G10A G12A G52A C66U | ≤ 0.5 |
| G10A C55A G68C | ≤ 0.5 |
| G10A A57C U59C | ≤ 0.5 |
| G9C U35A A43U | ≤ 0.5 |
| G9C G17C C27G U35A C49A | ≤ 0.5 |
| G10A A45G U59C | 0.616 |
| G9C G17C G39C A70U | ≤ 0.5 |
| G9C C33U A40G U54G C62G | ≤ 0.5 |
| G9C C49U A57G | 0.615 |
| G10A G38A A45G A70G | ≤ 0.5 |
| G10A A36U A43G C66A | ≤ 0.5 |
| G9C C34G U47C C49U | ≤ 0.5 |
| G10A C24A G44A A65U | ≤ 0.5 |
| G10A G17A C29A C34G A43C C60G | ≤ 0.5 |
| G10A C22U U47C | ≤ 0.5 |
| G9C C31A | 0.685 |
| G10A C30U G50A | 0.529 |
| G10A C27G G48C C62A | ≤ 0.5 |

| Variant | yeast fitness |
| --- | --- |
| G10A C24G C62U | 0.54 |
| G9C C66G | 0.547 |
| G10A C31U G38C | 0.512 |
| G10A A20G U26C G39A | ≤ 0.5 |
| G10A G23C A45G A65U | ≤ 0.5 |
| G10A A14G C34G | ≤ 0.5 |
| G10A C61A A69C A70C | ≤ 0.5 |
| G9C G63A C66U | ≤ 0.5 |
| G9C U19C G48A C49U | 0.634 |
| G9C C55U | 0.635 |
| G9C C55A | 0.631 |
| G10A C29G U53A G56C C62G A69C | ≤ 0.5 |
| G10A C27G C55A C61A | ≤ 0.5 |
| G10A G17C C30G C33G G68C | ≤ 0.5 |
| G10A A37G C49G | ≤ 0.5 |
| G9C U28C G44C U54C | ≤ 0.5 |
| G10A G41A C49U U53A | ≤ 0.5 |
| G10A C24G C34U | ≤ 0.5 |
| G10A C30A G41C C60G A70U | 0.645 |
| G10A C24G U47C C62U | ≤ 0.5 |
| G9C U16A C24U C30U | 0.533 |
| G9C G10C | 0.68 |
| G10A A14G A36G | ≤ 0.5 |
| G10A C66A G67C | ≤ 0.5 |

| Variant | yeast fitness |
| --- | --- |
| G10A A15C G25A U47C C66U | 0.558 |
| G10A C11U A43U C60U | ≤ 0.5 |
| G10A C11A C22U C34G A43C G48C | 0.585 |
| G10A A57G C62G C66U | ≤ 0.5 |
| G9C U26G C55A | ≤ 0.5 |
| G9C U35C C46U | 0.601 |
| G10A G12C C31U | 0.62 |
| G9C G17A C27U U54A | ≤ 0.5 |
| G10A A21U U53A | 0.521 |
| G10A A37U C61G C66G | 0.623 |
| G9C U13C A69C | 0.564 |
| G10A A21G C30U G50C | 0.752 |
| G10A G23C C29U A36C | 0.532 |
| G10A A36C A70U | ≤ 0.5 |
| G9C G38C G48C | 0.582 |
| G10A C46G A65C | 0.597 |
| G10A G51A C66U | ≤ 0.5 |
| G10A C11A | 0.636 |
| G10A C24G C27U | 0.547 |
| G9C C49G G50A C60G A65G A70G | ≤ 0.5 |
| G10A G38U G67C | ≤ 0.5 |
| G10A G38U G67U | ≤ 0.5 |
| G10A C34G | ≤ 0.5 |
